Ten compounds from ChEMBL document CHEMBL3627654, “Ring substitution influences oxidative cyclisation and reactive metabolite formation of nordihydroguaiaretic acid analogues” (Bioorg Med Chem, 2015) can be followed below.

Data set [1] is described as follows: Drug degradation in 0.5M phosphate citric acid buffer at 0.5 mM at pH 7.4 at 37 degC by HPLC-UV analysis. The format is physicochemical. The following applies: pH 7.4, 500 µM. In outline: (§1)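 Aliquots over time quenched to pH 1.5 with HCl, quantified by HPLC against standard curves (peak area ratio to DMPA). k from slope of ln(C/Co) versus time, pseudo-first-order; half-life derived.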

The nature of data set [2]: Half life of the compound in 0.5M phosphate citric acid buffer at 0.5 mM at pH 7.4 at 37 degC by HPLC-UV analysis. Format: ADME. In outline: as §1
Data set [3] is described as follows: Stability of compound in 0.5M phosphate citric acid buffer assessed as autoxidative conversion at 0.1 mM at pH 7.4 at 37 degC for 90 mins by HPLC-UV analysis. Format: physicochemical. Particulars: pH 7.4, 1.5 h, 100 µM. The procedure, abridged:
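Incubated 90 min at 37 °C. Dibenzocyclooctadiene formation monitored by HPLC, with products examined by MS and NMR. NDGA served as positive control.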

Data set [4] in a line: Stability of compound assessed as level of starting material at 37 degC for 6 hrs in presence of 20 fold excess of glutathione. The format is physicochemical. The following applies: read-out: Stability. In outline: (§2)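 Substrate and DMPA internal standard, 0.5 mM each, incubated in phosphate–citrate buffer (0.5 M, pH 7.4) at 37 °C for 6 h with or without 20-fold excess glutathione. Samples acidified to pH 1.5 and analysed directly by HPLC and ESI-MS. Relative percentage of starting material, cyclised product and adduct reported.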

The nature of data set [5]: Stability of compound assessed as level of starting material at 37 degC for 6 hrs in absence of glutathione. The format is physicochemical. The following applies: read-out: Stability. In outline: as §2
Data set [6] can be described thus: Stability of compound assessed as formation of cNDGA in phosphate citric acid buffer at pH 7.4 at 37 degC by HPLC-UV analysis. The format is physicochemical. In outline: (§3)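 Formation rate of the dibenzocyclooctadiene inferred from loss of the parent substrate (0.5 mM, DMPA internal standard) in phosphate–citric acid buffer (0.5 M, pH 7.4) at 37 °C. Aliquots acidified to pH 1.5 with HCl and analysed by HPLC; first-order k from ln(C/Co) versus time, relative rate versus NDGA.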

The nature of data set [7]: Dissociation constant, pKa of compound. Format: physicochemical.
Data set [8] is described as follows: Drug degradation in phosphate citric acid buffer at pH 7.4 at 37 degC at 0.5 mM by HPLC-UV analysis. Format: physicochemical. The following applies: pH 7.4, 500 µM. In outline: as §1
A short description of data set [9]: Drug degradation in phosphate citric acid buffer at pH 7.4 at 37 degC by HPLC-UV analysis relative to cNDGA. Format: physicochemical. In outline:
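Cyclised dibenzocyclooctadiene derivative (0.5 mM) with DMPA internal standard incubated in phosphate–citric acid buffer (0.5 M, pH 7.4) at 37 °C; aliquots acidified to pH 1.5 and parent loss followed by HPLC. First-order rate constant from ln(C/Co) versus time, expressed relative to cNDGA.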

The nature of data set [10]: Stability of compound in 0.5M phosphate citric acid buffer assessed as drug degradation at 0.5 mM at pH 7.4 at 37 degC for 48 hrs by HPLC-UV analysis. The format is physicochemical. The following applies: read-out: Drug degradation. In outline:
as §1

The nature of data set [11]: Stability of compound assessed as formation of 5,6,7,8-Tetrahydro-dibenzo[a,c]cyclooctene-2,3,10,11-tetraol in phosphate citric acid buffer at pH 7.4 at 37 degC by HPLC-UV analysis. Format: physicochemical. The procedure, abridged: as §3
A short description of data set [12]: Stability of compound assessed as formation of 5,6,7,8-Tetrahydro-dibenzo[a,c]cyclooctene-2,3,10,11-tetraol in phosphate citric acid buffer at pH 7.4 at 37 degC by HPLC-UV analysis relative to NDGA. Format: physicochemical. In outline:
as §3

For `CC(Cc1ccc(O)c(O)c1)C(C)Cc1ccc(O)c(O)c1` (centres undefined) [NORDIHYDROGUAIARETIC ACID], the values for the K in [1] and in [6] were 4.88 ×10⁻⁵ /s and 2.78 ×10⁻⁵ /s, respectively. Moreover, the half-life (in general, the time needed for the level to fall by half in the phase considered) at 500 µM in data set [2] is 3.94 h. Besides, the Drug metabolism entry in data set [3] is given as “metabolite_detected”. The remaining at 6 h was found to be 87.1% in [4] and 66.9% in data set [5]. Besides, in [7], the pKa (as a rule, the negative logarithm of the acid dissociation constant) was determined as 9.3.

The compound `CC(Cc1ccccc1)C(C)Cc1ccc(O)c(O)c1` (centres undefined) came in with a K in data set [1] of 4.56 ×10⁻⁵ /s. This compound showed a half-life at 500 µM in data set [2] of 4.22 h. Also, in data set [3], the Drug metabolism entry is reported as “metabolite_detected”.

`CC1Cc2cc(O)c(O)cc2-c2cc(O)c(O)cc2CC1C` (centres undefined) gave a K in data set [8] of 0.47 ×10⁻⁵ /s.

`COc1cc(CC(C)C(C)Cc2ccccc2)ccc1O` (centres undefined) came in with a K in data set [1] of 3.5 ×10⁻⁵ /s. Besides, the half-life at 500 µM in [2] was 5.49 h. In addition, in data set [3], the Drug metabolism result is “metabolite_detected”.

For the compound `COc1ccc(CC(C)C(C)Cc2ccc(OC)c(O)c2)cc1O` (centres undefined), in data set [1], the K was 4.11 ×10⁻⁵ /s. In data set [2], this compound showed a half-life at 500 µM of 4.68 h. Also, the Drug metabolism entry in data set [3] is “metabolite_detected”.

The compound `Oc1cc2c(cc1O)-c1cc(O)c(O)cc1CCCC2` showed a K in data set [8] of 1.75 ×10⁻⁵ /s. In addition, in data set [9], the Ratio came to 3.7.

Regarding `CC(Cc1cccc(O)c1)C(C)Cc1cccc(O)c1` (centres undefined), the degraded at 48 h, 500 µM in [10] was under 5%. In addition, the Drug metabolism result in data set [3] is “metabolite_detected”.

In data set [1], `COc1ccc(CC(C)C(C)Cc2ccc(O)c(O)c2)cc1OC` (centres undefined) showed a K of 4.16 ×10⁻⁵ /s. In addition, the half-life at 500 µM in data set [2] is 4.62 h. Further, in data set [3], the Drug metabolism result is “metabolite_detected”.

Turning to `COc1cc(CC(C)C(C)Cc2ccc(O)c(OC)c2)ccc1O` (centres undefined) [DIHYDROGUAIARETIC ACID], the K in [1] was found to be 2.87 ×10⁻⁵ /s. The compound also had a half-life at 500 µM in [2] of 6.7 h. The Drug metabolism entry in data set [3] is recorded as “metabolite_detected”.

For the compound `Oc1ccc(CCCCc2ccc(O)c(O)c2)cc1O`, the K amounted to 13.1 ×10⁻⁵ /s in [1] and 8.7 ×10⁻⁵ /s in data set [11]. The compound also gave a half-life at 500 µM in [2] of 1.47 h. Further, the Drug metabolism entry in data set [3] is “metabolite_detected”. For the same compound, the remaining at 6 h in data set [4] amounted to 95.5%; in data set [5], 8.52%. Further, the Ratio in [12] is recorded as 3.1.
